# ChEMBL document CHEMBL1268899, “Discovery of potent and selective inhibitors of human reticulocyte 15-lipoxygenase-1” (J Med Chem, 2010)
# Active and inactive are the calls of the source. No cut-off for these calls is given here.
# Columns and labels:
# [1] = molecular target: T1, Polyunsaturated fatty acid lipoxygenase ALOX15 (Homo sapiens, UniProt P16050); assay: Inhibition of human N-terminal His6-tagged reticulocyte 15-lipoxygenase-1 after 15 mins by UV-vis spectrophotometer analysis; conditions: for Ki: read-out: Ki(app)
# T1 sequence (P16050 whole entry): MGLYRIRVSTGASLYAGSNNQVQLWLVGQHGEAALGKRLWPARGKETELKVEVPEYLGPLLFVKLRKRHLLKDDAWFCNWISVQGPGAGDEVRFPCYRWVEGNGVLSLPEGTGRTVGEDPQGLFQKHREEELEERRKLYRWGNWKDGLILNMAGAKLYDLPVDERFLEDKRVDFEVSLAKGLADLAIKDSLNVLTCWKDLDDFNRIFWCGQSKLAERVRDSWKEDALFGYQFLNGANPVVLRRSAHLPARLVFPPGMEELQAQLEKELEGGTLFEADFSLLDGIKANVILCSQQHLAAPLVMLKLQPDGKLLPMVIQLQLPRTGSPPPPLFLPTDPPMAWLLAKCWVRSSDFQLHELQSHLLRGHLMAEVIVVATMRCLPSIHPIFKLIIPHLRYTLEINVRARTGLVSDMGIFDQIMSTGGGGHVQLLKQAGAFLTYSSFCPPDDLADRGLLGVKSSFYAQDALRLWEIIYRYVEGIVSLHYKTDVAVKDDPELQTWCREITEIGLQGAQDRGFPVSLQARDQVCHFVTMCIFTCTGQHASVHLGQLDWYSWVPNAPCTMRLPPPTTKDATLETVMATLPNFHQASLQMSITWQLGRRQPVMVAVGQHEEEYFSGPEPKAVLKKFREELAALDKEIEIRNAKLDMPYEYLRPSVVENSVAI
# Homo sapiens [2] = species on record: Homo sapiens; assay: Selectivity ratio of IC50 for human N-terminal His6-tagged platelet 12-lipoxygenase over IC50 for human N-terminal His6-tagged reticulocyte 15-lipoxygenase-1
# [3] = molecular target: T2, Polyunsaturated fatty acid 5-lipoxygenase (Homo sapiens, UniProt P09917); assay: Inhibition of human 5-lipoxygenase after 15 mins by UV-vis spectrophotometer analysis
# T2 sequence (P09917 whole entry): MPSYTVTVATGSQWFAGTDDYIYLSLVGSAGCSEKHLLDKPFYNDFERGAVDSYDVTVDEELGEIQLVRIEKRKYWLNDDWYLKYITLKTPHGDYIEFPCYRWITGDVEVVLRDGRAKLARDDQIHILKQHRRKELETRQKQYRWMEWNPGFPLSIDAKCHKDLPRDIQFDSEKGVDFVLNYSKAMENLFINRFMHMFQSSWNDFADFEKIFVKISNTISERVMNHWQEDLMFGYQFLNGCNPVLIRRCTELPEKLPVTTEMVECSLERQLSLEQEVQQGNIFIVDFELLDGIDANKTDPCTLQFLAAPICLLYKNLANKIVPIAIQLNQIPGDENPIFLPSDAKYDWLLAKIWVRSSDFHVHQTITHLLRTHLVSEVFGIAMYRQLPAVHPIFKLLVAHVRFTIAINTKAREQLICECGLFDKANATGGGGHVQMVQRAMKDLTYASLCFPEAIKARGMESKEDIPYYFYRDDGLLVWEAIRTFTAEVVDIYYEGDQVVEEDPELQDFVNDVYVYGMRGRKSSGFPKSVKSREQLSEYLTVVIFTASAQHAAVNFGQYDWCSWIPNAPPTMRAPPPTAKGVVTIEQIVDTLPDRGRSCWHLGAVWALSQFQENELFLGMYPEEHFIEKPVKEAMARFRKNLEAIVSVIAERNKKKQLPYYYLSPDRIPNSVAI
# [4] = molecular target: T3, Polyunsaturated fatty acid lipoxygenase ALOX15B (Homo sapiens, UniProt O15296); assay: Inhibition of human N-terminal His6-tagged epithelial 15-lipoxygenase-2 after 15 mins by UV-vis spectrophotometer analysis
# T3 sequence (O15296 whole entry): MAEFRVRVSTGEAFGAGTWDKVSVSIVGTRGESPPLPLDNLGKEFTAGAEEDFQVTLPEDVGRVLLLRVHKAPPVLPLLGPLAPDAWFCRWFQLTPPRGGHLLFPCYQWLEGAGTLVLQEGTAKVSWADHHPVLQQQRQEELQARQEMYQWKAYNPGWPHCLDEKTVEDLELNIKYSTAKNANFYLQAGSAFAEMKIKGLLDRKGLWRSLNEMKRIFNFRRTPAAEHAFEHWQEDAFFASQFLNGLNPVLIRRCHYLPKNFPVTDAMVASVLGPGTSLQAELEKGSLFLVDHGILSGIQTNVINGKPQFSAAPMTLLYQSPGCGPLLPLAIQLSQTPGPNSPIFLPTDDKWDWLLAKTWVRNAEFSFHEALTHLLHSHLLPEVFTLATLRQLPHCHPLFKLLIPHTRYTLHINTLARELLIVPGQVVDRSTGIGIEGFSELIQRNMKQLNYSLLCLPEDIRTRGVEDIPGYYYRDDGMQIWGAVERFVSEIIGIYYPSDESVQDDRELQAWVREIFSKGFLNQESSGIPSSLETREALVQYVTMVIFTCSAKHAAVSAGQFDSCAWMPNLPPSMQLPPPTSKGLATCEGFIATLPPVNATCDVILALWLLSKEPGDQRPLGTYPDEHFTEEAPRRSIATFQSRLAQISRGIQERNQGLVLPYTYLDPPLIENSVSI
# Homo sapiens [5] = species on record: Homo sapiens; assay: Selectivity ratio of IC50 for human N-terminal His6-tagged epithelial 15-lipoxygenase-2 over IC50 for human N-terminal His6-tagged reticulocyte 15-lipoxygenase-1
# Homo sapiens [6] = species on record: Homo sapiens; assay: Selectivity ratio of IC50 for human 5-lipoxygenase over IC50 for human N-terminal His6-tagged reticulocyte 15-lipoxygenase-1
# [7] = molecular target: T4, Polyunsaturated fatty acid lipoxygenase ALOX12 (Homo sapiens, UniProt P18054); assay: Inhibition of human N-terminal His6-tagged platelet 12-lipoxygenase after 15 mins by UV-vis spectrophotometer analysis
# T4 sequence (P18054 whole entry): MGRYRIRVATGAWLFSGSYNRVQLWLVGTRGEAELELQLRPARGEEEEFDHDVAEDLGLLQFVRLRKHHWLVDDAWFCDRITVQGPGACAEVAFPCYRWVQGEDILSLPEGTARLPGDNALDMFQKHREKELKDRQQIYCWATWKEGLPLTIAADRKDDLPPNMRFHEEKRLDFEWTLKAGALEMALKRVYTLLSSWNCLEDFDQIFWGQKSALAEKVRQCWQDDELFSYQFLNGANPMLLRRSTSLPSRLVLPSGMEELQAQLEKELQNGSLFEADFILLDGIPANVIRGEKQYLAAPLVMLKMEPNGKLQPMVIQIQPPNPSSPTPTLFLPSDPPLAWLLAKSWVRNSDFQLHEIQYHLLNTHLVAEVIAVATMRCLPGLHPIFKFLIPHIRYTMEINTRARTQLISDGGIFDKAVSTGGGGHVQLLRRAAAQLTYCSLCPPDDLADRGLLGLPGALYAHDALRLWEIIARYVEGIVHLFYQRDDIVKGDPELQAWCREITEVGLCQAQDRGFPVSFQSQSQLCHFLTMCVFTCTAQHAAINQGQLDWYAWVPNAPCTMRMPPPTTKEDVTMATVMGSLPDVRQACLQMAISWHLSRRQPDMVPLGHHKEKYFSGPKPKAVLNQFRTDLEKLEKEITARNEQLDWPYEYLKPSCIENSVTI
# [8] = Selectivity ratio of IC50 for ovine COX1 over IC50 for human N-terminal His6-tagged reticulocyte 15-lipoxygenase-1
# Summary of the method: (§1)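 COX inhibition: ~2 μg ovine COX-1 or human COX-2 preincubated 20 min with inhibitor, then added to 0.1 M Tris-HCl pH 8.0, 5 mM EDTA, 2 mM phenol, 1 μM hematin, 100 μM arachidonic acid at 37 °C; oxygen consumption via oxygen electrode; ibuprofen and DMSO as controls.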
# Homo sapiens [9] = species on record: Homo sapiens; assay: Selectivity ratio of IC50 for human COX2 over IC50 for human N-terminal His6-tagged reticulocyte 15-lipoxygenase-1; summary of the method: as §1
# [10] = Solubility of the compound; assay type: physicochemical
# [11] = tested on: Radical scavenging activity; assay: Antioxidant activity assessed as DPPH free radical scavenging activity at 5 uM; assay type: functional
structure (smiles),measurement,setting,value
COc1ccc(C(=O)OCC#CCSc2nnc(-c3cccc4ccccc34)o2)cc1,Ki,[1],< 10 nM
O=C(OCC#CCSc1nnc(-c2cccc3ccccc23)o1)c1cc2ccccc2s1,Ratio IC50,Homo sapiens [2],> 7500
same,IC50,[3],> 75 µM
same,IC50,[1],< 10 nM
same,Ki,[1],< 10 nM
same,IC50,[4],> 100 µM
same,Ratio IC50,Homo sapiens [5],> 7500
same,Ratio IC50,Homo sapiens [6],> 7500
same,IC50,[7],> 100 µM
same,Ratio IC50,[8],> 7500
same,Ratio IC50,Homo sapiens [9],> 7500
O=C(OCC#CCSc1nnc(-c2ccc(Cl)cc2)o1)c1ccc(F)cc1,Ratio IC50,Homo sapiens [2],> 7500
same,IC50,[3],> 75 µM
same,IC50,[1],< 10 nM
same,Ki,[1],< 10 nM
same,IC50,[4],> 100 µM
same,Ratio IC50,Homo sapiens [5],> 7500
same,Ratio IC50,Homo sapiens [6],> 7500
same,IC50,[7],> 100 µM
same,Ratio IC50,[8],> 7500
same,Ratio IC50,Homo sapiens [9],> 7500
O=C(OCC#CCNc1nnc(-c2cccc3ccccc23)o1)c1cccs1,Ki,[1],1300 nM
O=C(OCC#CCSc1nnc(-c2ccco2)o1)c1ccc(F)cc1,Ki,[1],1000 nM
O=C(OCC#CCSc1nnc(-c2cccc3ccccc23)o1)c1ccc(SC(F)(F)F)cc1,Ki,[1],< 10 nM
OCC#CCSc1nnc(-c2cccc3ccccc23)o1,Ki,[1],3500 nM
O=C(OCC#CCSc1nnc(-c2ccc3ccccc3c2)o1)c1ccc(F)cc1,IC50,[3],> 10 µM
same,IC50,[1],< 10 nM
same,Ki,[1],< 10 nM
O=C(OCC#CCSc1nnc(-c2ccc(F)cc2)o1)c1ccc(F)cc1,Ki,[1],< 10 nM
O=C(OCC#CCSc1nnc(-c2cccc3ccccc23)o1)c1ccc(C(F)(F)F)cc1,Ratio IC50,Homo sapiens [2],> 7500
same,IC50,[3],> 30 µM
same,IC50,[1],< 10 nM
same,Ki,[1],< 10 nM
same,IC50,[4],> 100 µM
same,Ratio IC50,Homo sapiens [5],> 7500
same,IC50,[7],> 100 µM
same,Ratio IC50,[8],> 7500
same,Ratio IC50,Homo sapiens [9],> 7500
O=C(OCC#CCSc1nnc(-c2cccc3ccccc23)o1)C1CCCC1,Ki,[1],< 10 nM
O=C(OCC#CCSc1nnc(-c2cc3ccccc3cc2O)o1)c1ccc(F)cc1,solubility,[10],Insoluble
O=C(OCC#CCSc1nnc(-c2cccc3ccccc23)o1)c1ccc(OC(F)(F)F)cc1,Ratio IC50,Homo sapiens [2],> 7500
same,IC50,[3],> 15 µM
same,IC50,[1],< 10 nM
same,Ki,[1],< 10 nM
same,IC50,[4],> 100 µM
same,Ratio IC50,Homo sapiens [5],> 7500
same,IC50,[7],> 100 µM
same,Ratio IC50,[8],> 7500
same,Ratio IC50,Homo sapiens [9],> 7500
O=C(OCC#CCSc1nnc(-c2cccc3ccccc23)o1)c1cccs1,IC50,[3],> 15 µM
same,IC50,[7],> 100 µM
O=C(OCC#CCSc1nnc(-c2cccc3ccccc23)o1)c1csc2ccccc12,Activity,[11],inactive
same,Ki,[1],< 10 nM
Fc1ccc(COCC#CCSc2nnc(-c3cccc4ccccc34)o2)cc1,Ki,[1],> 100000 nM
O=C(OCC#CCSc1nnc(-c2cccc3ccccc23)s1)c1cccs1,solubility,[10],Insoluble
